Measured values reported in the EternaBench riboswitch data.

Tested on: MS2 coat protein
Test: apparent Kd, MS2 coat protein; higher = weaker binding; RNA-MaP array; FMN 200 µM where present
Outline: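 Each design was made on Illumina sequencing-chip clusters by stalled E. coli RNA polymerase and titrated with SNAP-549-labelled MS2 coat protein from 0.7 or 1.5 nM, doubling to 3 µM, in the absence and then the presence of constant ligand. The buffer was 100 mM Tris-HCl pH 7.5, 80 mM KCl, 4 mM MgCl2, BSA, DTT, yeast tRNA and Tween-20. The apparent Kd is the median of filtered per-cluster fits of binding curves, with green signal normalised to red-channel RNA signal and control-cluster median Fmax.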

[1] = designed as: OFF switch for flavin mononucleotide, no ligand
[2] = ligand present: flavin mononucleotide, designed as: OFF switch for flavin mononucleotide
[3] = designed as: ON switch for flavin mononucleotide, no ligand
[4] = ligand present: flavin mononucleotide, designed as: ON switch for flavin mononucleotide

Sequence | apparent Kd [1] | apparent Kd [2] | apparent Kd [3] | apparent Kd [4]
GUACUGCCCACAGAUAACUUAGCCAGAAGGGUCUACAUGAGGAUCACCCAUGUGGUCCAAAGUGGACAGGAUAUGGAAACGGUU | 68.4 nM | 40.9 nM | – | –
GUAGAACAUGAGGAUCACCCAUGUGAAGACGCAUGAGGAUAUGUCCGUACCUAGCAUACGAUAGAAGGCAUGGUAC | – | – | 69.2 nM | 88.2 nM
GUAGAGAUUACAUGAGGAUCACCCAUGUCAGAACGGGUAAUCAGAAGGUAUUAUUAGAGAAAGGGUAAGGAUAUGAUUUUUUAU | – | – | 735 nM | 617 nM
GUAGAGUAAGGAUAUAGUGAAUAGGAUAGAAUGGUUAGAAACUAGAAGGUACAUGAGGAUCACCCAUGUAAUGU | 23.6 nM | 21.2 nM | – | –
GUAGAGUAAGGAUAUUGUGAAUAGGAUAGAAUGGUUAGAAACAAGAAGGUACAUGAGGAUCACCCAUGUAAUGU | 22.1 nM | 19.8 nM | – | –
GUAGAGUCAGGAUAUACGAAUAGAUCGAAAGAUCAAUCCAUACAUGAGGAUCACCCAUGUAGAAGGGACUCUAC | 19.3 nM | 22.7 nM | – | –
GUAGAGUCAGGAUAUACGAGAUCGAAAGAUCAGUAAUCCUCACAUGAGGAUCACCCAUGUAGAAGGGACUCUAC | 23.4 nM | 344 nM | – | –
GUAGCAACAUGAGGAUCACCCAUGUAGGAUAUCGCUAUUGUAAUCAUGAAACAUGAUUACAAUAGCGAGAAGGACAUAUGCUAU | 7 nM | 10.3 nM | – | –
GUAGCAAUCGGAGGAUAUUCAUAGCCGAAAGGCACAUGAGGAUCACCCAUGUGGCGAAAGCCUUGGGAGAAGGCCGAUUGCUAC | – | – | 324 nM | 18 nM
GUAGCAAUCGGAGGAUAUUCAUGAAACAUGAGGAUCACCCAUGUUAAUAUGGGAGAAGGCCGAUUGCUACAAGAGCGAAAGCUC | – | – | 8.58 nM | 5.76 nM
GUAGCAAUCGGAGGAUAUUCAUGAUACAUGAGGAUCACCCAUGUUAAUAUGGGAGAAGGCCGAUUGCUACAAGAGCGAAAGCUC | – | – | 47.9 nM | 8.05 nM
GUAGCAUACCAAGGAUAUUCAGGGCGUGGAUAGACAUGAGGAUCACCCAUGUGGCGAAAGCCUAGGGAGAAGGUGGAAUGCUAC | – | – | 36.1 nM | 20.1 nM
GUAGCAUACCAAGGAUAUUCAGGGCUUGGAUAGACAUGAGGAUCACCCAUGUGGCGAAAGUCUAGGGAGAAGGUGGAAUGCUAC | – | – | 16.8 nM | 15.1 nM
GUAGCAUACCAAGGAUAUUUAGGACUUUGAUAGACAUGAGGAUCACCCAUGUGGCGUUAGUCACGGGAGAAGGUGGUAUGCUAC | – | – | 63.5 nM | 16.9 nM
GUAGCAUACCGAGGAUAUUCAUACCGGAAACGGACAUGAGGAUCACCCAUGUGGCGAAAGCCUUUGGAGAAGGCGGAAUGCUAC | – | – | 13.2 nM | 11.7 nM
GUAGCAUACCGAGGAUAUUCAUAUAAUAAAUAAACAUGAGGAUCACCCAUGUGGCGAAAGCCUUGGGAGAAGGCGGAAUGCUAC | – | – | 647 nM | 37.3 nM
GUAGCAUACCGAGGAUAUUCAUAUAGUAAUCUAACAUGAGGAUCACCCAUGUGGCGAAAGCCUUGGGAGAAGGCGGAAUGCUAC | – | – | 480 nM | 35.6 nM
GUAGCUAUCGGAGGAUAUUCAUACCGGAAACGGACAUGAGGAUCACCCAUGUGGCGAAAGACUUGGGAGAAGGCCGAUAGCUAC | – | – | 183 nM | 35.5 nM
GUAGCUAUCGGAGGAUAUUCAUACCGGAAACGGACAUGAGGAUCACCCAUGUGGCGAAAGCCUUGGGAGAAGGCAGAUAGCUAC | – | – | 693 nM | 28.6 nM
GUAGCUAUCGGAGGAUAUUCAUACCGGAAACGGACAUGAGGAUCACCCAUGUGUCGAAAGCCUUGGGAGAAGGCCGAUAGCUAC | – | – | 181 nM | 59.2 nM
GUAGCUAUCGGAGGAUAUUCAUACCGGAUACGGACAUGAGGAUCACCCAUGUGCCGAAAGGCUUGGGAGAAGGCCGAUAGCUAC | – | – | 108 nM | 16.9 nM
GUAGCUAUCGGAGGAUAUUCAUAGCGGAAACGGACAUGAGGAUCACCCAUGUGGCGAAAGCCUUGGGAGAAGGCCGAUAGCUAC | – | – | 39.6 nM | 8.1 nM
GUAGCUAUCGGAGGAUAUUCAUAGCGGAAACGGACAUGAGGAUCACCCAUGUGGCUAAAGCCUUGGGAGAAGGCCGAUAGCUAC | – | – | 25.8 nM | 6.64 nM
GUAGCUAUCGGAGGAUAUUCAUGAAACAUGAGGAUCACCCAUGUUAAAUUGGGAGAAGGCCGAUAGCUACAAGAGCGAAAGCUC | – | – | 7.5 nM | 5.32 nM
GUAGCUUUCCGAGGAUAUUCAGGGCGUGGAUAUACAUGAGGAUCACCCAUGUGGCGGAAGCCUAGGGAGAAGGCGGGCUGCUUC | – | – | 47.7 nM | 19 nM
GUAGGGUCAGGAUAUACUGGCUGAGGGAUGUAUUGUAGUUGGUAGAAGGGACAUGAGGAUCACCCAUGUAAGAA | 36 nM | 26.1 nM | – | –
GUAGUACAUGAGGAUCACCCAUGUGUAGAAGCAUGAGGAUAUGUCAGUCCAUGAAAAACGAUAGAAGGCAUGGUGA | – | – | 178 nM | 176 nM

Sequence | apparent Kd [1] | apparent Kd [2] | apparent Kd [3] | apparent Kd [4]
GUAGUGUAGUGAGGAUAUACGAGAUCGAUAGAUCGGCGAUCCAUUUAUACAUGAGGAUCACCCAUGUAGAAGGCACUUCACUAC | 6.17 nM | 51 nM | – | –
GUAUAUAUUACAUGAGGAUCACCCAUGUCAGAACGGGUAAUCAGAAGGUAGUAUUAGAGAAAGAUUAAGGAUAUGAUUAUAUAC | – | – | 231 nM | 81.1 nM
GUAUCAUACCAAGGAUAUUUAGGACUUGGAUAGACAUGAGGAUCACCCAUGUGGCGUUAGUCACGGGAGAAGGUGGUAUGAUAC | – | – | 103 nM | 20.7 nM
GUAUGAGCGAUAGGAUAUACUGAGAUUGAAUGGGUAGAAGGAUUUCUUGUGGGAAAGACAUGAGGAUCACCCAUGUCACGGACC | – | – | 291 nM | 148 nM
GUAUUGAUAACAGGAUAUAUGAGUCCUACAUGAGGAUCACCCAUGUAGGUGAUCAGCCGUGAUUAGUAGAAGGGUUAUCAAUAC | – | – | 12.5 nM | 5.98 nM
GUCACGAAUGUAGGAUAUCGAGUGGAUAACACUCGAGAAGGACAUGAGGAUCACCCAUGUACUAUGAAAGAUAAUAAACGUGAC | 14.4 nM | 20.4 nM | – | –
GUCAGCUCGUGAGGAUAUACAACACUGCGUCGGCAGUGUAUUAAGAUCACAUGAGGAUCACCCAUGUAGAAGGCACGAGCUGAU | 13.4 nM | 223 nM | – | –
GUCAGCUCGUGAGGAUAUACAACACUGCUUCGGCAGUGUAGUAAGAUCACAUGAGGAUCACCCAUGUAGAAGGCACGAGCUGAU | 6.05 nM | 26.3 nM | – | –
GUCAGCUCGUGAGGAUAUACAACACUGCUUCGGCAGUGUAUUAAGAGCACAUGAGGAUCACCCAUGUAGAAGGCACGAGCUGAU | 5.58 nM | 7.61 nM | – | –
GUCAGCUCGUGAGGAUAUACAACACUGCUUCGGCAGUGUAUUAAGAUCACAUGAGGAUCACCCAUGUAGAAGGCACCAGCUGAU | 16.3 nM | 215 nM | – | –
GUCAGCUCGUGAGGAUAUACAACACUGCUUCGGCAGUGUAUUAAGAUCACAUGAGGAUCACCCAUGUAGAAGGCACGAGCUGAC | 12.9 nM | 251 nM | – | –
GUCAGCUCGUGAGGAUAUACAACACUGCUUCGGCAGUGUAUUAGGAUCACAUGAGGAUCACCCAUGUAGAAGGCACGAGCUGAU | 16.3 nM | 323 nM | – | –
GUCAGCUCGUGAGGAUAUACAACACUGCUUCGGCAGUGUAUUCAGAUCACAUGAGGAUCACCCAUGUAGAAGGCACGAGCUGAU | 12.8 nM | 206 nM | – | –
GUCAGCUCGUGAGGAUAUACAACACUGCUUGGGCAGUGUAUUAAGAUCACAUGAGGAUCACCCAUGUAGAAGGCACGAGCUGAU | 13.9 nM | 216 nM | – | –
GUCAGCUCGUGAGGAUAUACAUAAUCCUAAGAUCACAUGAGGAUCACCCAUGUAGAAGGCACGAGCUGAUAAGCACGAAAGUGC | 8.89 nM | 50.2 nM | – | –
GUCAGCUCGUGAGGAUAUACAUGUGCUGGAAACAGCAUUAAAUAAUUCACAUGAGGAUCACCCAUGUAGAAGGCACGAGCUGAU | 16.8 nM | 33.8 nM | – | –
GUCAGUCGAGGAUAUACGAUCGUGCUUCGGCACGUAAGAUCACAUGAGGAUCACCCAUGUAGAAGGCGACUGAC | 32.5 nM | 257 nM | – | –
GUCAUCGCAUGAGGAUAUGGCACCGUUUCGGUGCCAGAAGGCAUGUCAAAUGACAUGAGGAUCACCCAUGUAGUUAAGAUGGCA | – | – | 229 nM | 17 nM
GUCCCGAGGGAGAAGGGCUAGGAGGUCCAGCUUAUGUGUGUUGCAACAUGAGGAUCACCCAUGUAGCAGGAUAUCCCUUGUACA | 52.2 nM | 219 nM | – | –
GUCCCUACAUGAGGAUCACCCAUGUGGGCGGUAAGGAGCCCACAGGAUAUGCGAAGUAGGACAUAGCAGAAGGGUGGUGUUCAG | – | – | 146 nM | 97.3 nM
GUCCUUAGCGAGGAUAUCGGGCGGGUUUUUGUUUGAGAAGGCGUGACAUGAGGAUCACCCAUGUGGCGCGUGGG | 39.2 nM | 69.7 nM | – | –
GUCGACCUAUUCGUCAGACUCUCACAGGAUAUACGAUACACAUGAGGAUCACCCAUGUAGAUAACGUAGAAGGGUGAUUCCGGU | – | – | 66.7 nM | 27.7 nM
GUCGAUCACCAGAAGGACAUGAGGAUCACCCAUGUAGGAUAUGGGUAAGACGUCACAUUGGCGUGCAAACGUUUGCGUUCGUAC | – | – | 11.9 nM | 6.42 nM
GUCGGAAACGACAAAAGUAUGGAUCCAGAAGGCAUGAAACAUGAGGAUCACCCAUGUCAAAGACAUGAGGAUAUGGAUCCAUAC | – | – | 4.06 nM | 3.19 nM
GUCGGAAACGACAAUGAUAGGACUGAGGAUAUACAUAAGUAAGUCCACACAUGAGGAUCACCCAUGUAGAAGGCAGUCCUAUCU | 21.9 nM | 187 nM | – | –
GUCGGAUGUAUAGGAUAUCGACUGGAAUACAGUCGAGAAGGAUACAUGAGGAUCACCCAUGUAAUAAUAAUAAUAAUAACCGAC | 12.5 nM | 24 nM | – | –
GUCGGGUCUCACGCGUCGGUCCACAUGAGGAUCACCCAUGUCAAGGAUAUAGCGUCUUCCGGGCGUUAGAAGGUGGCCAUUGGU | 26.6 nM | 61 nM | – | –
